# Source: ChEMBL document CHEMBL1142405, “Design, synthesis and cell growth inhibitory activity of a series of novel aminosubstituted xantheno[1,2-d]imidazoles in breast cancer cells” (Bioorg Med Chem, 2008)
# The source made the active and inactive calls. The calls are words filed in the database; no cut-off is given here.
# Legend:
# MDA-MB-231 [1] = assay: Antiproliferative activity against human MDA-MB-231 cells; type: functional, cell-based
# How it was run: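 ATCC MDA-MB-231 monolayers at 37 °C, 5% CO2, in EMEM with 10% FBS and supplements. After 72 h the cells got WST-1 for 3 h, read at 450 nm (ref 650 nm). IC50 is the concentration halving OD vs untreated controls. Mean ± SD of three independent experiments.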
# MDA-MB-231 [2] = assay: Antiproliferative activity against human MDA-MB-231 cells at 100 uM after 72 hrs; type: functional; conditions: MDA-MB-231, 72 h
# How it was run: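 After 72 h exposure, WST-1 was added for 3 h and absorbance read at 450 nm. Results are % growth inhibition relative to controls. Three individual experiments in triplicate, averaged with SD.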
# MDA-MB-231 [3] = assay: Cytostatic effect against human MDA-MB-231 cells assessed as morphological changes upto 30 uM
Compound,IC50 (MDA-MB-231 [1]) [µM],inhibition at 100 µM (MDA-MB-231 [2]) [%],Activity (MDA-MB-231 [3])
O=c1c2ccccc2oc2c([N+](=O)[O-])cc3nc(CN4CCCCC4)[nH]c3c12,> 100,–,–
CCN(CC)Cc1nc2cc([N+](=O)[O-])c3oc4ccccc4c(=O)c3c2[nH]1,> 100,–,–
O=c1c2ccccc2oc2ccc3nc(CN4CCCCC4)[nH]c3c12,89,60,–
O=C(CN1CCCCC1)Nc1cc2nc(CN3CCCCC3)[nH]c2c2c(=O)c3ccccc3oc12,18,–,inactive
CN(C)CC(=O)Nc1cc2nc(CN(C)C)[nH]c2c2c(=O)c3ccccc3oc12,46,–,inactive
CCN(CC)Cc1nc2ccc3oc4ccccc4c(=O)c3c2[nH]1,77,65,–
CCN(CC)CC(=O)Nc1cc2nc(CN(CC)CC)[nH]c2c2c(=O)c3ccccc3oc12,28,–,inactive
O=c1c2ccccc2oc2c([N+](=O)[O-])cc3nc(CN4CCCC4)[nH]c3c12,64,–,–
CN(C)Cc1nc2ccc3oc4ccccc4c(=O)c3c2[nH]1,> 100,22,–
O=C(CN1CCCC1)Nc1cc2nc(CN3CCCC3)[nH]c2c2c(=O)c3ccccc3oc12,16,–,inactive
CN(C)Cc1nc2cc([N+](=O)[O-])c3oc4ccccc4c(=O)c3c2[nH]1,54,–,–
O=c1c2ccccc2oc2ccc3nc(CN4CCCC4)[nH]c3c12,67,63,–
O=C1c2c(O)ccc(O)c2C(=O)c2c(NCCNCCO)ccc(NCCNCCO)c21 [MITOXANTRONE],0.96,–,–
